We go through 6 molecules from ChEMBL document CHEMBL3352604, “Development of novel azabenzofuran TRPA1 antagonists as in vivo tools” (Bioorg Med Chem Lett, 2014).

≈ marks a conversion by molar mass, not a printed value. Calls of active or inactive are those of the source. The calls are words filed in the database; no cut-off is given here. Where only a bound is given, the exact number is not on record here.

Data set [1] relates to Rattus norvegicus. The experiment in a line: Effect on open filed activity in Harlan Sprague-Dawley rat model of AITC-induced flinching at 30 to 100 mg/kg, po. In kind it is organism-based. Further details: dose 30-100 mg/kg, route oral. The settings on record: in vivo.
A short description of data set [2]: Solubility in PBS buffer at pH 7.4. The data set is classed as physicochemical. The method, boiled down: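 Solubility measured in phosphate buffered saline, pH 7.4.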
Data set [3] in a line: Clearance in Sprague-Dawley rat at 0.5 mg/kg, iv. In kind it is ADME, organism-based. As to conditions: in vivo. Further details: dose 0.5 mg/kg, route intravenous. The procedure, abridged:
(§1)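 Male Sprague-Dawley rats (n = 3) given 0.5 mg/kg iv in DMSO.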

Data set [4] is described as follows: Ratio of unbound plasma concentration in Harlan Sprague-Dawley rat model of AITC-induced flinching at 10 mg/kg, po after 1 hr to IC50 for antagonist activity at rat TRPA1 by [45Ca2+] fluorimetry assay. As to conditions: in vivo. The data set is classed as organism-based. Further details: dose 10 mg/kg, route oral. The method, boiled down:
(§2)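 Male Harlan Sprague-Dawley rats were dosed orally in 2% HPMC/1% Tween-80. After 1 h, 0.1% AITC was injected into the left ventral hind paw. Unbound plasma concentration was measured (n=8 at 10 and 100 mg/kg, n=6 at 30 mg/kg) and divided by the rat TRPA1 IC50. That IC50 came from a 45Ca2+ fluorimetry antagonism assay in cells expressing rat TRPA1.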

Data set [5] in a line: Half life in Sprague-Dawley rat at 0.5 mg/kg, iv. In kind it is ADME, organism-based. Further details: dose 0.5 mg/kg, route intravenous. As to conditions: in vivo. The procedure, abridged:
as §1

Data set [6] is described as follows: Volume of distribution at steady state in Sprague-Dawley rat at 0.5 mg/kg, iv. Further details: dose 0.5 mg/kg, route intravenous. In kind it is ADME, organism-based. The settings on record: in vivo, read-out: Vdss. The method, boiled down:
as §1

Data set [7] is described as follows: Clearance in human liver microsomes. In kind it is ADME. The settings on record: read-out: CLH. A general note: Liver microsomes are vesicles of endoplasmic reticulum, rich in cytochrome P450 enzymes.
The target in data set [8] is T1, Transient receptor potential cation channel subfamily A member 1 (Rattus norvegicus, UniProt Q6RI86). The experiment in a line: Agonist activity at rat TRPA1 by [45Ca2+] fluorimetry assay.
T1 sequence (Q6RI86 whole entry): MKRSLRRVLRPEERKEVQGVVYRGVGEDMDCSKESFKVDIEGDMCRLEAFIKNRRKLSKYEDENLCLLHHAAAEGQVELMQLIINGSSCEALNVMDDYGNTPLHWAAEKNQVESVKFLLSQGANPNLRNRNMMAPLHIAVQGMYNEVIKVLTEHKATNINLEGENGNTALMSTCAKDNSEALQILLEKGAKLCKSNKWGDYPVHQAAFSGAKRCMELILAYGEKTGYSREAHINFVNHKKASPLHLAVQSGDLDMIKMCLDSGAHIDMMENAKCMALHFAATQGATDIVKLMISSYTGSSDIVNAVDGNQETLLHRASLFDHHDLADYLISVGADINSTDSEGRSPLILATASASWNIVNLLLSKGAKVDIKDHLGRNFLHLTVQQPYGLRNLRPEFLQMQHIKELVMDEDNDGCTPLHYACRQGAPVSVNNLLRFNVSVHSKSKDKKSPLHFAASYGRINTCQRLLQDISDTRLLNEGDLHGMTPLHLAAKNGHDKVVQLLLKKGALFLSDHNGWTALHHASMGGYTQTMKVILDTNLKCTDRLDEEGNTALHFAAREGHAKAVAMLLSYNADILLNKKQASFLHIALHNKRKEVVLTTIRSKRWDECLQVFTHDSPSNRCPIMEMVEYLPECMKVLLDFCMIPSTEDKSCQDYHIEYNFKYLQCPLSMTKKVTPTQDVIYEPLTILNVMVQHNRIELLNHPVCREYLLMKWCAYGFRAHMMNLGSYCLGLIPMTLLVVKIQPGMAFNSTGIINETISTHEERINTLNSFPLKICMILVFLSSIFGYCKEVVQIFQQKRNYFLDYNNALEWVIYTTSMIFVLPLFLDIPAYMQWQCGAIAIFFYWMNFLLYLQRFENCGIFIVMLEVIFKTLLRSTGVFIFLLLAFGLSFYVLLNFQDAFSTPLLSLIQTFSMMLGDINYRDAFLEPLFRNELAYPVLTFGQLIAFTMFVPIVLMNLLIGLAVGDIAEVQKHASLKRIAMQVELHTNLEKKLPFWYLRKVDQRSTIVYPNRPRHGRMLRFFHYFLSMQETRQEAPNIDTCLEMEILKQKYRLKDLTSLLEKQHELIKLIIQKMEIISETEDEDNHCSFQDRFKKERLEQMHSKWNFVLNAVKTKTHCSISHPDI
Data set [9] is described as follows: Ratio of unbound plasma concentration in Harlan Sprague-Dawley rat model of AITC-induced flinching at 100 mg/kg, po after 1 hr to IC50 for antagonist activity at rat TRPA1 by [45Ca2+] fluorimetry assay. In kind it is organism-based. Further details: dose 100 mg/kg, route oral. As to conditions: in vivo. The method, boiled down:
as §2

A short description of data set [10]: Oral bioavailability in fasted Sprague-Dawley rat at 30 mg/kg. The data set is classed as ADME, organism-based. The settings on record: in vivo. The method, boiled down: (§3)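 Male Sprague-Dawley rats (n = 3) dosed po in 2% HPMC, 1% Tween 80 in H2O, pH 2.2 with MSA. Animals fasted during the PK study.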
The test system of data set [11] is Plasma. As to the kind of experiment: Unbound plasma concentration in Harlan Sprague-Dawley rat model of AITC-induced flinching at 100 mg/kg, po after 1 hr. In kind it is ADME, organism-based. Further details: dose 100 mg/kg, route oral. As to conditions: in vivo. The procedure, abridged:
(§4)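 Male Harlan Sprague-Dawley rats dosed orally in 2% HPMC/1% Tween-80, with a 0.1% AITC paw challenge at 1 h. Unbound plasma concentration determined with n=8, 6 and 8 for the 10, 30 and 100 mg/kg doses respectively.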

Data set [12] is described as follows: Clearance in rat liver microsomes. The data set is classed as ADME. The settings on record: read-out: CLH.
Data set [13] can be described thus: Fraction unbound in rat plasma by equilibrium dialysis method. The data set is classed as ADME, cell-free. Background: In equilibrium dialysis free small molecules cross a membrane that holds back macromolecules.
Data set [14] has as its system Rattus norvegicus. As to the kind of experiment: Unbound clearance in Sprague-Dawley rat at 0.5 mg/kg, iv. In kind it is ADME, organism-based. Further details: dose 0.5 mg/kg, route intravenous. The settings on record: in vivo. The procedure, abridged:
as §1

Data set [15] deals with Rattus norvegicus. The experiment in a line: fCmax in fed Sprague-Dawley rat at 100 mg/kg, po. The data set is classed as ADME, organism-based. Further details: dose 100 mg/kg, route oral. The settings on record: in vivo. The method, boiled down: (§5)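 Male Sprague-Dawley rats (n = 3) dosed po at 100 mg/kg in 2% HPMC, 1% Tween 80 in H2O, pH 2.2 with MSA. Animals fed during the PK study.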

Data set [16] in a line: Solubility in fasted state simulated intestinal fluid at pH 6.8. The data set is classed as ADME.
Data set [17] is filed under the species Rattus norvegicus. As to conditions: Harlan Sprague-Dawley, 30 to 100 mg/kg.
For data set [18], the target named is T1, Transient receptor potential cation channel subfamily A member 1. The experiment in a line: Antagonist activity at rat TRPA1 assessed as inhibition of AITC-induced calcium uptake by [45Ca2+] fluorimetry assay. The procedure, abridged: (§6)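 Antagonism read by 45Ca2+ fluorimetry in cells expressing rat or human TRPA1. IC50 determined. Where no IC50 was obtained, % inhibition was measured at a single 2 μM point.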

Data set [19] is described as follows: Solubility in 0.01 N HCl solution in water. The data set is classed as physicochemical. The procedure, abridged:
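Solubility measured in 0.01 N hydrogen chloride solution in water.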

In data set [20] the target is T2, Transient receptor potential cation channel subfamily A member 1 (Homo sapiens, UniProt O75762). The experiment in a line: Antagonist activity at human TRPA1 assessed as inhibition of AITC-induced calcium uptake by [45Ca2+] fluorimetry assay. The procedure, abridged: as §6
T2 sequence (O75762 whole entry): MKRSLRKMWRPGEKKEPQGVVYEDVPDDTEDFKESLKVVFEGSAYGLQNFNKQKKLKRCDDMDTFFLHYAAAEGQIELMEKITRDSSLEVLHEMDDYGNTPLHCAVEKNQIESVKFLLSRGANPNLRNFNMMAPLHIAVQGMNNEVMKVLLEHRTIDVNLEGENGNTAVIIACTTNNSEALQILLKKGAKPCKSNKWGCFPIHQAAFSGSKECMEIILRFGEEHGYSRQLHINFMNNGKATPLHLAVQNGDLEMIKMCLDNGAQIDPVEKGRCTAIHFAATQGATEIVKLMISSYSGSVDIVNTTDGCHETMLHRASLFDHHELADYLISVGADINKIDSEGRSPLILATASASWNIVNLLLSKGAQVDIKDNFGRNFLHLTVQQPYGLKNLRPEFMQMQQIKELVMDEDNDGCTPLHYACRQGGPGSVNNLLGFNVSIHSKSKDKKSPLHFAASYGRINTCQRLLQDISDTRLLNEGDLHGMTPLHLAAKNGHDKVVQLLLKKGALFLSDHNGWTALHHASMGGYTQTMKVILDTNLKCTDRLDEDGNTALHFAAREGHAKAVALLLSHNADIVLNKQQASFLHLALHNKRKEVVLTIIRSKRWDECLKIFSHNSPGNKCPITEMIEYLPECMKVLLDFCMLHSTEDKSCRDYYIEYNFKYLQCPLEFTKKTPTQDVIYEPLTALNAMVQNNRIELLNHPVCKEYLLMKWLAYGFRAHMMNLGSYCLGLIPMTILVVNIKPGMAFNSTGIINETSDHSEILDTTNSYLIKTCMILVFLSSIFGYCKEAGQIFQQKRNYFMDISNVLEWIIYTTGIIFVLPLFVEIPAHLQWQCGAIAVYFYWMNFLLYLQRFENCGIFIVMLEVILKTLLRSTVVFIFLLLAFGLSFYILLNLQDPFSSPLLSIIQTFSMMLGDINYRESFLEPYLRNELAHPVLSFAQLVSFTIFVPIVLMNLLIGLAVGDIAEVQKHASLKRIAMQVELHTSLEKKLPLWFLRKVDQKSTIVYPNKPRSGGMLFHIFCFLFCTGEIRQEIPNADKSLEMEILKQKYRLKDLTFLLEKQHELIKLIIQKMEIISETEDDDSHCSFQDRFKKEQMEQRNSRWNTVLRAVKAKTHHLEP
For data set [21], the system named is Plasma. As to the kind of experiment: Unbound plasma concentration in Harlan Sprague-Dawley rat model of AITC-induced flinching at 30 mg/kg, po after 1 hr. As to conditions: in vivo. In kind it is ADME, organism-based. Further details: dose 30 mg/kg, route oral. The method, boiled down:
as §4

A short description of data set [22]: Ratio of fCmax in fed Sprague-Dawley rat at 100 mg/kg, po to IC50 for antagonist activity at rat TRPA1 by [45Ca2+] fluorimetry assay. The procedure, abridged:
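Male Sprague-Dawley rats (n = 3), fed, were given an oral dose in 2% HPMC, 1% Tween 80 in water, adjusted to pH 2.2 with MSA. The unbound Cmax from this PK study was divided by the rat TRPA1 IC50. That IC50 came from a 45Ca2+ fluorimetry antagonism assay in cells expressing rat TRPA1.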

Data set [23] can be described thus: Ratio of unbound plasma concentration in Harlan Sprague-Dawley rat model of AITC-induced flinching at 30 mg/kg, po after 1 hr to IC50 for antagonist activity at rat TRPA1 by [45Ca2+] fluorimetry assay. The data set is classed as organism-based. As to conditions: in vivo. Further details: dose 30 mg/kg, route oral. The procedure, abridged: as §2
The test system of data set [24] is Plasma. As to the kind of experiment: Unbound plasma concentration in Harlan Sprague-Dawley rat model of AITC-induced flinching at 10 mg/kg, po after 1 hr. The data set is classed as ADME, organism-based. Further details: dose 10 mg/kg, route oral. The settings on record: in vivo. The procedure, abridged:
as §4

In data set [25] the target is T2, Transient receptor potential cation channel subfamily A member 1. The experiment in a line: Agonist activity at human TRPA1 by [45Ca2+] fluorimetry assay.
Data set [26] in a line: Oral bioavailability in fed Sprague-Dawley rat at 100 mg/kg. The data set is classed as ADME, organism-based. The settings on record: in vivo. The procedure, abridged: as §5
For data set [27], the system named is Rattus norvegicus. As to the kind of experiment: fCmax in fasted Sprague-Dawley rat at 30 mg/kg, po. In kind it is ADME, organism-based. Further details: dose 30 mg/kg, route oral. The settings on record: in vivo. The procedure, abridged: as §3

By solubility is commonly meant how much of the substance goes into solution per volume. Read a high solubility as much dissolved substance. In general, clearance refers to the volume of plasma or blood freed of the substance per unit of time. A high value points to a high capacity for elimination. The term half-life denotes the time in which the quantity being followed falls by half. Higher therefore signals slow loss. In general, EC50 refers to the concentration that produces a half-maximal response. Read a high EC50 as a less potent agent. By bioavailability is commonly meant dose-corrected exposure relative to a reference, in per cent. The low end stands for poor availability, the high end for good availability. In general, fraction unbound refers to the share of the substance not bound to proteins or other matrix. As usually defined, the IC50 is the concentration needed to halve the response being measured. Consider `COCCCOc1cccc([C@H]2NC(=S)Nc3c2oc2ncccc32)c1`, for which the Activity result in the data set on Rattus norvegicus [1] is on record as “Non-toxic”. Also, the solubility is 21 µg/mL (≈ 56.8 µM) in [2], 46 µg/mL (≈ 125 µM) in data set [16] and 28 µg/mL (≈ 75.8 µM) in [19]. The clearance in [3] is 50 mL/min/kg. Further, the Ratio came out at 1 in data set [4], 16 in [9], 14 in data set [22] and 5 in [23]. For the same molecule, the half-life in [5] is 1.2 h. Besides, the Vd in [6] is 4 L/kg. In addition, the microsomal CLint in data set [7] came to 30 µL/min/mg; in [12], 90 µL/min/mg. Moreover, the concentration giving a half-maximal response (EC50) in data set [8] and in [25] was greater than 40000 nM throughout. For the same molecule, the figures for the bioavailability in data set [10] and in data set [26] were 13% and 79%, respectively. In addition, the “Cp(f)” value in the data set on Plasma [11] turned out to be 740 nM; with Plasma [21], 220 nM; in the data set on Plasma [24] it was 48 nM. The same molecule returned a fraction unbound in [13] of 0.085. Besides, in the data set on Rattus norvegicus [14], the CL free was found to be 600 mL/min/kg. Further, the values for the fCmax in the data set on Rattus norvegicus [15] and in the data set with Rattus norvegicus [27] were 0.612 µM and 0.082 µM, respectively. Also, the inhibition result in the data set listed under Rattus norvegicus [17] is “Active”. For the same molecule, the figures for the IC50 in data set [18] and in data set [20] were 45 nM and 170 nM, respectively.

For `COCCCOc1cccc(C2NC(=S)NC3=C2C(=O)c2ccccc23)c1` (racemic), the solubility in data set [2] is 10 µg/mL (≈ 26.3 µM); in data set [16] it was 23 µg/mL (≈ 60.5 µM); in [19] it was 1 µg/mL (≈ 2.63 µM). For the same molecule, the concentration for a half-maximal effect (EC50) in data set [8] and in data set [25] was greater than 40000 nM throughout. Further, the half-maximal inhibitory concentration (IC50) stood at 28 nM in data set [18] and 30 nM in [20].

On to `COCCCOc1cccc([C@H]2NC(=S)Nc3c2oc2ccccc32)c1`, for which the solubility is 1 µg/mL (≈ 2.71 µM) in data set [2], 23 µg/mL (≈ 62.4 µM) in data set [16] and 1 µg/mL (≈ 2.71 µM) in data set [19]. Further, the microsomal CLint was 90 µL/min/mg in data set [7] and 350 µL/min/mg in data set [12]. Also, the EC50 in [8] and in [25] was greater than 40000 nM in each case. The IC50 in data set [18] is 230 nM; in data set [20] it was 590 nM.

As to `COCCCOc1cccc(C2NC(=S)Nc3c2oc2c(F)cccc32)c1` (stereo not drawn), the solubility is 17 µg/mL (≈ 44 µM) in data set [2], 66 µg/mL (≈ 171 µM) in data set [16] and 14 µg/mL (≈ 36.2 µM) in [19]. In addition, the figures for the microsomal CLint in [7] and in data set [12] were 70 µL/min/mg and 140 µL/min/mg, respectively. Moreover, the EC50 in [8] and in data set [25] was greater than 40000 nM throughout. Also, the results for the IC50 in data set [18] and in data set [20] were 140 nM and 200 nM, respectively.

`COCCCOc1cc(C2NC(=S)NC3=C2C(=O)c2ccccc23)ccn1` (stereo not drawn): the microsomal CLint amounted to 82 µL/min/mg in data set [7] and 350 µL/min/mg in data set [12]. Also, the EC50 in data set [8] and in [25] was greater than 40000 nM throughout. The concentration for half-maximal inhibition (IC50) in [18] and in data set [20] was greater than 40000 nM throughout. Further, the solubility in [19] is 22 µg/mL (≈ 57.7 µM).

Take `COCCCOc1cncc(C2NC(=S)NC3=C2C(=O)c2ccccc23)c1` (stereo not drawn): the solubility in [2] is 2.8 µg/mL (≈ 7.34 µM); in [16], 14 µg/mL (≈ 36.7 µM); in data set [19], 120 µg/mL (≈ 315 µM). Besides, the microsomal CLint in data set [7] was determined as 90 µL/min/mg; in data set [12], 200 µL/min/mg. The EC50 in [8] and in data set [25] was greater than 40000 nM each time. Besides, the concentration for half-maximal inhibition (IC50) turned out to be 530 nM in data set [18] and 1200 nM in data set [20].
